Data taken from ChEMBL document CHEMBL2176869, “Discovery of TAK-875: A Potent, Selective, and Orally Bioavailable GPR40 Agonist” (ACS Med Chem Lett, 2010).
One block for each compound: values may come before it. The source made the active and inactive calls. The calls are words filed in the database; no cut-off is given here.

Legend:
[1] = biological target: Free fatty acid receptor 1 (Rattus norvegicus, UniProt Q8K3T4); test: Displacement of 3-[4-({2',6'-dimethyl-6-[(4-[3H])phenylmethoxy]biphenyl-3-yl}methoxy)phenyl]propanoic acid from rat GPR40 expressed in CHO membranes after 90 mins by liquid scintillation counting in presence of 0.2 % BSA; assay type: cell membranes, Membrane
Free fatty acid receptor 1 (Rattus norvegicus, UniProt Q8K3T4), sequence (Q8K3T4 whole entry): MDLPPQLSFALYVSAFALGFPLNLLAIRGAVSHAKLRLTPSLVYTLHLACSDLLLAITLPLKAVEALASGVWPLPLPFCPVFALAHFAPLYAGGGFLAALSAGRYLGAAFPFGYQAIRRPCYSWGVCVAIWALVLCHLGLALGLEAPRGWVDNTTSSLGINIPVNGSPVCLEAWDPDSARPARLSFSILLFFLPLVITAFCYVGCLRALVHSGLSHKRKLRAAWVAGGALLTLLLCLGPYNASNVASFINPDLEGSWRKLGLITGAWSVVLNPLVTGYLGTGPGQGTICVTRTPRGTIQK

[2] = biological target: T1, Free fatty acid receptor 1 (Homo sapiens, UniProt O14842); test: Agonist activity at human GPR40 expressed in CHO cells assessed as calcium influx by FLIPR assay in presence of 0.1 % BSA; assay type: functional, cell-based
T1 sequence (O14842 whole entry): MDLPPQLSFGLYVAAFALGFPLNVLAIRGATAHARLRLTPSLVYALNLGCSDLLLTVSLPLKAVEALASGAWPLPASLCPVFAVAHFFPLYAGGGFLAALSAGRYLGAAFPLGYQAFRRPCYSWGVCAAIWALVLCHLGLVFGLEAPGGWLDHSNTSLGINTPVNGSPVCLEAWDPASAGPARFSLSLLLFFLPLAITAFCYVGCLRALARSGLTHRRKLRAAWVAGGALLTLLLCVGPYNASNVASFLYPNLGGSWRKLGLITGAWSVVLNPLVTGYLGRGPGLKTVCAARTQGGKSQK

[3] = biological target: T1, Free fatty acid receptor 1; test: Displacement of 3-[4-({2',6'-dimethyl-6-[(4-[3H])phenylmethoxy]biphenyl-3-yl}methoxy)phenyl]propanoic acid from human GPR40 expressed in CHO membranes after 90 mins by liquid scintillation counting in presence of 0.2 % BSA; assay type: cell membranes
[4] = Volume of distribution at steady state in fasted dog at 0.5 mg/kg, iv; assay type: ADME, organism-based, Canis lupus familiaris; design: dose 0.5 mg/kg, route intravenous; settings: in vivo, read-out: Vdss
In short: (§1)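 Dogs given 0.5 mg/kg iv or 1 mg/kg po, with plasma PK parameters derived. Cmax and AUC are reported as anhydrous-compound equivalents. Means of n = 4 dogs.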

[5] = Terminal half life in fasted dog at 0.5 mg/kg, iv; assay type: ADME, organism-based, Canis lupus familiaris; design: dose 0.5 mg/kg, route intravenous; settings: in vivo, read-out: t1/2lambda (converted); in short: as §1
[6] = AUC (0 to 24 hrs) in fasted Crl:CD(SD) rat at 3 mg/kg, po; assay type: ADME, organism-based; design: time < 24 hr, dose 3 mg/kg, route oral; settings: plasma
In short: (§2)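 Rats dosed at 1 mg/kg iv or 3 mg/kg po, with plasma sampling for PK parameters. Cmax and AUC are expressed as anhydrous-compound equivalents. Values are means of n = 3 rats.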

[7] = biological target: T2, Free fatty acid receptor 3 (Homo sapiens, UniProt O14843); test: Agonist activity at human GPR41 expressed in 293 cells assessed as cAMP accumulation after 30 mins by Alphascreen method; assay type: functional, cell-based, HEK293
T2 sequence (O14843 whole entry): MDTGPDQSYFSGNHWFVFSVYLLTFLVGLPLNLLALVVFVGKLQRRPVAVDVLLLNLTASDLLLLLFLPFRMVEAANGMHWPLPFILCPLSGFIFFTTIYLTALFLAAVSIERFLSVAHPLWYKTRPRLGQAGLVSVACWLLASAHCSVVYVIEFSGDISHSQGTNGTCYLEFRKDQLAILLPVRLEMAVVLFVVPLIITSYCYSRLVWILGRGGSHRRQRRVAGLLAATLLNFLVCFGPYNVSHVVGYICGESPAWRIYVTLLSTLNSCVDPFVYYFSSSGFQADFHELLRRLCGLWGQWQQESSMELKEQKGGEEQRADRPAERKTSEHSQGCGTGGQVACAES

[8] = Oral bioavailability in fasted Crl:CD(SD) rat at 3 mg/kg; assay type: ADME, organism-based; settings: in vivo; in short: as §2
Rattus norvegicus [9] = test: Antidiabetic activity in Wistar fatty rat assessed as augmentation of insulin secretion at 0.3 to 3 mg/kg, po administered 1 hr prior glucose challenge as single dose by OGTT
Rattus norvegicus [10] = test: Antidiabetic activity in po dosed Wistar fatty rat assessed as augmentation of insulin secretion at administered 1 hr prior glucose challenge as single dose by OGTT; assay type: functional; settings: read-out: MED
In short: (§3)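 Female Wistar fatty rats got a single oral dose of 0.3–3 mg/kg 1 h before a 1 g/kg oral glucose challenge (OGTT). Plasma glucose and insulin were followed over time. Read-outs were incremental AUC0–120 min for glucose and AUCpre–30 min for insulin. Means ± SD, n = 6; compared with vehicle control by one-tailed Williams' test.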

[11] = Clearance in fasted dog at 0.5 mg/kg, iv; assay type: ADME, organism-based, Canis lupus familiaris; design: dose 0.5 mg/kg, route intravenous; settings: in vivo; in short: as §1
[12] = Tmax in fasted Crl:CD(SD) rat at 3 mg/kg, po; assay type: ADME, organism-based; design: dose 3 mg/kg, route oral; settings: in vivo; in short: as §2
[13] = Clearance in fasted Crl:CD(SD) rat at 1 mg/kg, iv; assay type: ADME, organism-based; design: dose 1 mg/kg, route intravenous; settings: in vivo; in short: as §2
[14] = Terminal half life in fasted dog at 1 mg/kg, po; assay type: ADME, organism-based, Canis lupus familiaris; design: dose 1 mg/kg, route oral; settings: in vivo, read-out: t1/2lambda (converted); in short: as §1
[15] = Cmax in fasted dog at 1 mg/kg, po; assay type: ADME, organism-based, Canis lupus familiaris; design: dose 1 mg/kg, route oral; settings: in vivo; in short: as §1
[16] = biological target: T3, Free fatty acid receptor 2 (Homo sapiens, UniProt O15552); test: Agonist activity at human GPR43 expressed in 293 cells assessed as cAMP accumulation after 30 mins by Alphascreen method; assay type: functional, cell-based, HEK293
T3 sequence (O15552 whole entry): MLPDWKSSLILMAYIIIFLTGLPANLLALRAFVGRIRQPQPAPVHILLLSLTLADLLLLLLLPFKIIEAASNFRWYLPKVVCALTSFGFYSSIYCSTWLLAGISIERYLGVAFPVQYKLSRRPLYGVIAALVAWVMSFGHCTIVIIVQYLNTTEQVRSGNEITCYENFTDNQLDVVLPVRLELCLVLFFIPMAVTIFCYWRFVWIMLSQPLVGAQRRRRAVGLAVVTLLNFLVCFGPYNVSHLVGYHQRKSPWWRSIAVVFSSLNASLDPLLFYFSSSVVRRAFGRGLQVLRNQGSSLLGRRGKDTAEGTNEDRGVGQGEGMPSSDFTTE

[17] = Cmax in fasted Crl:CD(SD) rat at 3 mg/kg, po; assay type: ADME, organism-based; design: dose 3 mg/kg, route oral; settings: in vivo; in short: as §2
[18] = AUC (0 to 24 hrs) in fasted dog at 1 mg/kg, po; assay type: ADME, organism-based, Canis lupus familiaris; design: time < 24 hr, dose 1 mg/kg, route oral; settings: plasma; in short: as §1
[19] = Tmax in fasted dog at 1 mg/kg, po; assay type: ADME, organism-based, Canis lupus familiaris; design: dose 1 mg/kg, route oral; settings: in vivo; in short: as §1
Rattus norvegicus [20] = test: Antidiabetic activity in po dosed Wistar fatty rat assessed as reduction in blood glucose excursion at administered 1 hr prior glucose challenge as single dose by OGTT; assay type: functional; settings: read-out: MED; in short: as §3
[21] = Oral bioavailability in fasted dog at 1 mg/kg; assay type: ADME, organism-based, Canis lupus familiaris; settings: in vivo; in short: as §1
[22] = Terminal half life in fasted Crl:CD(SD) rat at 3 mg/kg, po; assay type: ADME, organism-based; design: dose 3 mg/kg, route oral; settings: in vivo, read-out: t1/2lambda (converted); in short: as §2
[23] = biological target: T4, Free fatty acid receptor 4 (Homo sapiens, UniProt Q5NUL3); test: Agonist activity at human GPR120 expressed in CHO cells assessed as calcium influx after 30 mins by FLIPR assay; assay type: functional, cell-based
T4 sequence (Q5NUL3 whole entry): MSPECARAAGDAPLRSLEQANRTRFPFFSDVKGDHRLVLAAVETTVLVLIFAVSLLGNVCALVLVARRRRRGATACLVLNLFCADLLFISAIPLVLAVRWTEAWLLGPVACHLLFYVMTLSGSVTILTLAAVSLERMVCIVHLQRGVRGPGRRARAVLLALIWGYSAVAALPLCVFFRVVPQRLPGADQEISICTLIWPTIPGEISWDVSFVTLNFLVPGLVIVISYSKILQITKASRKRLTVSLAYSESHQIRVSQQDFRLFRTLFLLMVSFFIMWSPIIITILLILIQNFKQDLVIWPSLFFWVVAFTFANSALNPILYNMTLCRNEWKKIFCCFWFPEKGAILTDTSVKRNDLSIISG

[24] = Volume of distribution at steady state in fasted Crl:CD(SD) rat at 1 mg/kg, iv; assay type: ADME, organism-based; design: dose 1 mg/kg, route intravenous; settings: in vivo, read-out: Vdss; in short: as §2
[25] = Terminal half life in fasted Crl:CD(SD) rat at 1 mg/kg, iv; assay type: ADME, organism-based; design: dose 1 mg/kg, route intravenous; settings: in vivo, read-out: t1/2lambda (converted); in short: as §2
Rattus norvegicus [26] = test: Antidiabetic activity in Wistar fatty rat assessed as reduction in blood glucose excursion at 0.3 to 3 mg/kg, po administered 1 hr prior glucose challenge as single dose by OGTT; assay type: functional, organism-based; in short: as §3

SMILES: Cc1cccc(C)c1-c1cccc(COc2ccc3c(c2)CCC3CC(=O)O)c1 (centres undefined)
- Ki [1]: 520 nM
- EC50 [2]: 28 nM
- Ki [3]: 210 nM

SMILES: Cc1cccc(C)c1-c1cccc(COc2ccc3c(CC(=O)O)coc3c2)c1
- Ki [1]: > 10000 nM
- EC50 [2]: 1700 nM
- Ki [3]: > 10000 nM

SMILES: Cc1cccc(C)c1-c1cccc(COc2ccc3c(c2)OCCC(C(=O)O)C3)c1 (centres undefined)
- Ki [1]: > 10000 nM
- EC50 [2]: 49 nM
- Ki [3]: 270 nM

SMILES: Cc1cc(OCCCS(C)(=O)=O)cc(C)c1-c1cccc(COc2ccc3c(c2)OC[C@H]3CC(=O)O)c1.O
- Ki [1]: 140 nM
- Vd [4]: 0.225 L/kg
- half-life [5]: 5.9 h
- AUC(0-t) at 24 h [6]: 65000 ng·h/mL
- EC50 [7]: > 10000 nM
- bioavailability [8]: 76%
- Activity (Rattus norvegicus [9]): Active
- minimal effective dose (Rattus norvegicus [10]): 1 mg/kg
- clearance [11]: 0.496 mL/min/kg
- Tmax [12]: 1 h
- clearance [13]: 0.569 mL/min/kg
- half-life [14]: 7.5 h
- Cmax [15]: 3290 ng/mL
- EC50 [16]: > 10000 nM
- Cmax [17]: 5770 ng/mL
- AUC(0-t) at 24 h [18]: 29400 ng·h/mL
- Tmax [19]: 2 h
- minimal effective dose (Rattus norvegicus [20]): 1 mg/kg
- bioavailability [21]: 92.4%
- half-life [22]: 4.1 h
- EC50 [23]: > 10000 nM
- Vd [24]: 0.208 L/kg
- half-life [25]: 4.7 h
- Activity (Rattus norvegicus [26]): Active

SMILES: Cc1cccc(C)c1-c1cccc(COc2ccc3c(c2)CCCC3CC(=O)O)c1 (centres undefined)
- Ki [1]: 3700 nM
- EC50 [2]: 23 nM
- Ki [3]: 59 nM

The next lines start with the values.

- Ki [1]: > 10000 nM
- EC50 [2]: 540 nM
- Ki [3]: 2400 nM
SMILES: Cc1cccc(C)c1-c1cccc(COc2ccc3c(c2)CCCCC3CC(=O)O)c1 (centres undefined)

- Ki [1]: 54 nM
SMILES: Cc1cccc(C)c1-c1cccc(COc2ccc(CCC(=O)O)c(F)c2)c1

- Ki [1]: 1100 nM
- EC50 [2]: 22 nM
- Ki [3]: 170 nM
SMILES: Cc1cccc(C)c1-c1cccc(COc2ccc3c(c2)OCC3CC(=O)O)c1 (centres undefined)

- Ki [1]: 1600 nM
SMILES: Cc1cc(OCCCS(C)(=O)=O)cc(C)c1-c1cccc(COc2ccc3c(c2)OC[C@@H]3CC(=O)O)c1
